Screening results: PubChem, NMMLSC
An excerpt weighted towards active compounds, which were near 2.3% of everything screened.
Arr AP2 block = human beta-arrestin and AP2 interaction inhibition; FITC-arrestin peptide / GST-AP2 beads, flow cytometry; AP2 beta2 appendage carries R879A mutation; inhibition, % at 10 µM; 340,000 compounds, 0.31% hits;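 active = inhibition above a set limit, near 3 SD of compounds lacking own fluorescence, cut at about 54% in these data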;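 also: plate controls were DMSO wells for no effect and 5 µM unlabelled arrestin peptide for full effect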
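Material – GST-tagged AP2 beta2-adaptin appendage (R879A) on 4 µm glutathione beads · Probe or stimulus – fluorescein-tagged arrestin peptide at 50 nM final · Timing – 12 min plus 1 h, RT · Detection – bead flow cytometry, FITC channel · Read-out basis – inhibition as reduced fluorescein signal on beads, percent · Medium – PBS plus Tween 20 (0.05%) and BSA (0.1%)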
MEKK2 mut-MEK5 = signal of MEK5 binding to mutant human MEKK2 PB1 domain | bead flow cytometry, Alexa488-MEK5 binding to MEKK2 mutant | percent response, % at 10 µM | 290,000 compounds, 0.35% hits | AID 1530; in the data active = percent response above about 24%, passing the limit was not always enough
MEKK3 PB1 HTS = raises or lowers MEK5 binding to the human MEKK3 PB1 domain | 290,000 compounds, 1.4% hits | Q99759 | binding response (% of control), % at 10 µM | AID 1529 | bead-based flow cytometry, Alexa488-MEK5 binding to MEKK3; actives lie on both sides; 0 = blocked by unlabeled MEK5, 100 = vehicle;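 active = binding response more than 3 SD above or below the average of its plate-row segment, actives on both sides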;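 also: Alexa488 bead fluorescence after subtracting the streptavidin-only scavenger bead signal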
Target sequence (Q99759 whole entry, looked up, the tested form may be a part): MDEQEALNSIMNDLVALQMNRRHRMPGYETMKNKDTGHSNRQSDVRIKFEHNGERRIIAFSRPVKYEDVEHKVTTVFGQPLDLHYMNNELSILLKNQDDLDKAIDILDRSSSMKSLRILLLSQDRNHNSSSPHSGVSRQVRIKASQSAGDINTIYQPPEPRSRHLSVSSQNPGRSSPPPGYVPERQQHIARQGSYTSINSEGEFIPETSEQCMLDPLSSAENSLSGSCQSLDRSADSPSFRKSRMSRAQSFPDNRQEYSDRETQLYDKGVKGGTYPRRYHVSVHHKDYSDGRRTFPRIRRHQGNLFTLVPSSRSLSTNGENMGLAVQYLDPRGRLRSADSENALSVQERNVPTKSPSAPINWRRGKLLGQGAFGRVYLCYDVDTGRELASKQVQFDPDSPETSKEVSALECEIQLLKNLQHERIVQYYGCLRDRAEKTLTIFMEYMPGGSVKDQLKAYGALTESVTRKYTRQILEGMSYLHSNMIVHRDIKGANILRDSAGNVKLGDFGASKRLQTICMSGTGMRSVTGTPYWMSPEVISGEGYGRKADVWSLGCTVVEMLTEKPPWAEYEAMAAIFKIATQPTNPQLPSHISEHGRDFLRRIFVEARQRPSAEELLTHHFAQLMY
MEKK2 WT-MEK5 = raises or lowers MEK5 binding to wildtype human MEKK2 PB1 domain; 290,000 compounds, 1.1% hits; bead flow cytometry, Alexa488-MEK5 binding to MEKK2 WT; actives lie on both sides; AID 1531; Q9Y2U5; binding response (% of control), % at 10 µM; in the data active = binding response below about 67% or above about 130%
MEKK2wt confirm = raises or lowers MEK5 binding to wildtype human MEKK2, retest. binding response (% of control), % at 10 µM. 5,900 compounds, 2.4% hits. bead flow cytometry, Alexa488-MEK5 binding to MEKK2 WT; actives lie on both sides. shares compounds with MEKK3 PB1 HTS. AID 1892; in the data active = binding response below about 16% or above about 210%; inactive = in between
MEKK2mut-MEK5 = signal of MEK5 binding to mutant human MEKK2, retest; shares compounds with MEKK3 PB1 HTS; bead flow cytometry, Alexa488-MEK5 binding to MEKK2 mutant; percent response, % at 10 µM; 5,900 compounds, 2% hits; AID 1893; in the data active = percent response mostly above about 71%, no sharp cut-off; inactive = mostly below about 38%;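 also: higher means compound restores mutant binding toward wildtype level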
MEKK3 confirm = MEKK3-MEK5 PB1 inhibition, single concentration confirmation; shares compounds with MEKK3 PB1 HTS; bead flow cytometry, Alexa488-MEK5 binding to MEKK3; active compounds read low; binding response (% of control), % at 10 µM; 5,900 compounds, 1.8% hits; AID 1894;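 active = binding response below 72% of control, or above a set upper limit, though filed actives all read lower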;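 also: 100% = DMSO only wells and 0% = binding blocked by excess unlabeled MEK5; lower values mean stronger disruption of MEK5 binding to MEKK3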
Starred values were filed as active, the others as inactive; · = no result given; ! = not active in a repeat; [ ] = another dose, or the depositor's remark.

SMILES	Arr AP2 block	MEKK2 mut-MEK5	MEKK3 PB1 HTS	MEKK2 WT-MEK5	MEKK2wt confirm	MEKK2mut-MEK5	MEKK3 confirm
COc1ccccc1NC(=O)CN1CCC(n2c(C)nc3cc(F)ccc32)CC1	24.2	-16.0	2.0*[inhibitor]	2.0*[inhibitor]	106.0	5.0	106.0
CC(=O)Nc1ccc(S(=O)(=O)Oc2cccc(/C=N/N=C3/NC(=O)C(CC(=O)O)S3)c2)cc1 (stereo not given)	16.7	-1.0	100.0	95.0	·	·	·
O=C(Cc1ccc(Br)cc1)OCC(=O)N1CCOCC1	2.1	·	·	·	·	·	·
CCCCCc1cc(=O)oc2c(C(CCN3CCCC(C)C3)c3ccc(N(C)C)cc3)c(OC)cc(OC)c12 (stereo not given)	23.2	50.0*	116.0	149.0*	178.0	39.0	110.0
COC(=O)c1sc(-c2ccc(C(C)(C)C)cc2)cc1NC(=O)c1ccccc1C(=O)O	3.1	-8.0	96.0	95.0	·	·	·
COc1cc(C(CCN2CCCC(C)C2)c2c(OC)cc(OC)c3c2OC(=O)CC3c2ccc(N(C)C)cc2)cc(OC)c1OC (stereo not given)	28.6	14.0	96.0	136.0*	136.0	16.0	100.0
CCOC(=O)c1c(NC(=O)c2ccc(-n3cnnn3)cc2)sc2c1CCCC2	-1.6	-1.0	94.0	97.0	·	·	·
CC(C)OC(=O)C(NC(=O)c1ccccc1)=C1CCCCC1	0.9	6.0	122.0*	113.0	96.0	0.0	102.0
CC(C)CCNC(=S)Nc1ccc(Br)cc1	5.4	-2.0	85.0	92.0	·	·	·
CC(C)CNC(=O)COC(=O)CNC(=O)c1cc(Cl)cc([N+](=O)[O-])c1	-7.3	0.0	149.0*	105.0	104.0	9.0	109.0
CC[C@]1(c2cccc(C)c2)C(=O)N(C(=O)OC)N1C(=O)OC	7.8	59.0*	105.0	66.0*	98.0	2.0	102.0
Cc1csc(NC(=O)CCn2c(=O)sc3ccccc32)n1	4.0	-7.0	70.0*[inhibitor]	81.0	100.0	2.0	102.0
O=C(COC(=O)/C=C/c1ccc(Cl)cc1)NCCC1=CCCCC1	5.5	0.0	111.0	110.0	·	·	·
CCCC1Cc2c(sc(NC(=S)NC(=O)c3ccccc3)c2C#N)CO1 (stereo not given)	·	0.0	134.0*	105.0	97.0	-3.0	93.0
COCCN(C(=O)c1ccc(C)o1)c1c(N)n(CC(C)C)c(=O)[nH]c1=O	-0.6	·	·	·	·	·	·
CCOc1ccc(/C=C/c2nc(C#N)c(NCCCN(C)C)o2)cc1	13.6	26.0*	113.0	140.0*	103.0	9.0	101.0
CCN(CC)CCN(C(=O)CCOc1ccccc1)c1nc2c(F)cc(F)cc2s1	9.2	17.0	106.0	148.0*	142.0	33.0	107.0
CCc1cccc(CC)c1NC(=S)/C(=C(\[O-])c1ccc(Cl)s1)[n+]1ccccc1	8.5	0.0	98.0	98.0	·	·	·
COc1cccc(NC(=O)Nc2nnc(-c3ccccc3SCc3ccccc3)s2)c1	3.3	18.0	115.0	114.0	·	·	·
Cc1ccc(-n2nc3c(=O)n(CCCC(=O)NCC(C)c4ccccc4)nc(C)c3c2C)cc1 (stereo not given)	-4.0	10.0	105.0	110.0	·	·	·
